From PubChem BioAssay
MEKK2 WT-MEK5: modulators of MEK5 binding to wildtype MEKK2, primary screen, biochemical, multiplex bead flow cytometry, Alexa488-MEK5; AID 1531, 2009; Mitogen-activated protein kinase kinase kinase 2 (Homo sapiens), Q9Y2U5; binding response (% of control), % at 10 µM; Alexa488-MEK5 binding to MEKK2 WT; actives lie on both sides; actives 1.1% (n = 290,000); in the data active means binding response below about 67% or above about 130%
MEKK2mut PB1 HTS: MEK5 binding signal on mutant MEKK2 PB1, primary screen, biochemical, multiplex bead flow cytometry, Alexa488-MEK5; percent response, % at 10 µM; Alexa488-MEK5 binding to MEKK2 mutant; actives 0.35% (n = 290,000); in the data active means percent response above about 24%, passing the limit was not always enough
MEKK3 PB1 HTS: modulators of MEKK3-MEK5 PB1 binding, primary screen, biochemical, wildtype MEKK3, multiplex bead flow cytometry, Alexa488-MEK5 | actives 1.4% (n = 290,000) | binding response (% of control), % at 10 µM | bead-based flow cytometry, Alexa488-MEK5 binding to MEKK3; actives lie on both sides; 0 = blocked by unlabeled MEK5, 100 = vehicle | Mitogen-activated protein kinase kinase kinase 3 (Homo sapiens), Q99759;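 active means binding response more than 3 SD above or below the average of its plate-row segment, actives on both sides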;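 further: Alexa488 bead fluorescence after subtracting the streptavidin-only scavenger bead signal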
Target sequence (Q99759 whole entry, looked up): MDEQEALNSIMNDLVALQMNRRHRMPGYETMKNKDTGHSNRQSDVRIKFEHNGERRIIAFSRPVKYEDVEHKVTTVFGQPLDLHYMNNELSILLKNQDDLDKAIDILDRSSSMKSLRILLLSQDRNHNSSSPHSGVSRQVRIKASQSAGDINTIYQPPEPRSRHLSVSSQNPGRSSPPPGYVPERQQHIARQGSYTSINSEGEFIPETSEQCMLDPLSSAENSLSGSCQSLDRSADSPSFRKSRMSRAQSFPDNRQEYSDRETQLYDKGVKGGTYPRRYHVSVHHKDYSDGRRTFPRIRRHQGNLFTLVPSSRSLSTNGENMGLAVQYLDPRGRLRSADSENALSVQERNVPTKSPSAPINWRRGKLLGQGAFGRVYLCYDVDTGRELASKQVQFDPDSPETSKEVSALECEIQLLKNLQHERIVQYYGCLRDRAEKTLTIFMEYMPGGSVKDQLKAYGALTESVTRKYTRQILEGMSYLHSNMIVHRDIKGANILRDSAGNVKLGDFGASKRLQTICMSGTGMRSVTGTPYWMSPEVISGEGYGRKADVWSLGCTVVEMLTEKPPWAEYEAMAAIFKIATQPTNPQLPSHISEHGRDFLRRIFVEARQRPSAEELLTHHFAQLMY
ABCB1 inh: ABCB1 efflux pump inhibitors, primary screen, cell-based, multiplex, flow cytometry, ABCG2 counter-screen. actives 0.067% (n = 190,000). ATP-dependent translocase ABCB1 (Homo sapiens), P08183. CCRF-Adr cells, JC-1 efflux. inhibition, % at 6.6 µM; in the data active means inhibition above about 40%;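 further: 0% = vehicle and 100% = reference inhibitor; higher value means more JC-1 retained so stronger ABCB1 efflux block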
ABCG2 inh: ABCG2 efflux pump inhibitors, primary screen, multiplex with ABCB1, IgMXP3 cells, flow cytometry | actives 0.1% (n = 190,000) | inhibition, % at 6.6 µM | AID 1325, 2008 | JC-1 efflux | Broad substrate specificity ATP-binding cassette transporter ABCG2 (Homo sapiens), Q9UNQ0;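 active means inhibition above 80%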;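 further: 0% = DMSO and 100% = nicardipine control wells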
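Test system: IgMXP3 (ABCG2) plus far-red-tagged CCRF-Adr (ABCB1) cells / Amount: 3 million cells/mL in well / Reagent: JC-1 transporter substrate / Timing: 10 min compound exposure, 25 °C / Signal: flow cytometry, 530 nm JC-1 signal / Read-out: percent efflux inhibition, scaled nicardipine 100% to DMSO 0% / Benchmarks: nicardipine as high control, DMSO as low control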
MEKK2wt confirm: modulators of MEK5 binding to wildtype MEKK2, confirmation, biochemical, single concentration, multiplex bead flow cytometry; binding response (% of control), % at 10 µM; Alexa488-MEK5 binding to MEKK2 WT; actives lie on both sides; AID 1892, 2009; shares compounds with MEKK3 PB1 HTS; actives 2.4% (n = 5,900); in the data active means binding response below about 16% or above about 210%; inactive means in between
MEKK2mut-MEK5: mutant MEKK2 PB1-MEK5 binding signal retest – biochemical, single concentration, multiplex bead flow cytometry, confirmation; shares compounds with MEKK3 PB1 HTS; Alexa488-MEK5 binding to MEKK2 mutant; percent response, % at 10 µM; actives 2% (n = 5,900); AID 1893, 2009; in the data active means percent response mostly above about 71%, no sharp cut-off; inactive means mostly below about 38%;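 further: higher means compound restores mutant binding toward wildtype level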
MEKK3 confirm: MEKK3 wild-type PB1 binding to MEK5, inhibitors, confirmation, biochemical, bead multiplex flow cytometry, single concentration, wildtype | shares compounds with MEKK3 PB1 HTS | Alexa488-MEK5 binding to MEKK3; hits give low values | binding response (% of control), % at 10 µM | actives 1.8% (n = 5,900) | AID 1894, 2009;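 active means binding response below 72% of control, or above a set upper limit, though filed actives all read lower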;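 further: 100% = DMSO only wells and 0% = binding blocked by excess unlabeled MEK5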
Active calls of the source: *; . = no result given; [ ] = dose if it differs, or a comment. Most compounds without a hit are left out; they make up all but 2.3% or so of the library.

SMILES	MEKK2 WT-MEK5	MEKK2mut PB1 HTS	MEKK3 PB1 HTS	ABCB1 inh	ABCG2 inh	MEKK2wt confirm	MEKK2mut-MEK5	MEKK3 confirm
O=S1(=O)CCOC[C@H](c2ccccc2)N1Cc1ccccc1F	102	-2	99	.	.	.	.	.
CCCSC(=O)N(CC)CC(=O)Nc1c(CC)cccc1CC	100	1	96	1	2	.	.	.
NS(=O)(=O)OCCCc1ccccc1	107	0	102	.	.	.	.	.
COCCn1c(Sc2ccccc2)nc2c1c(=O)[nH]c(=O)n2C	3.0*[inhibitor]	-21	2.0*[inhibitor]	1	14	101	3	100
Cc1ccc(C(=O)c2cc([N+](=O)[O-])ccc2N2CCCCC2)cc1C	104	-1	113	-1	-6	.	.	.
Nc1ccc(C(=O)N/N=C/c2cn(Cc3ccc(F)cc3)c3ccccc23)cc1	93	-2	100	.	.	.	.	.
Cc1ccc(C(=O)Nc2ccccc2)cc1S(=O)(=O)N1CCN(C)CC1	101	5	99	.	.	.	.	.
CN(C)n1cccc1/C=C(\C#N)S(=O)(=O)c1ccc(Cl)cc1	120	33	139*	.	.	101	-6	104
COc1ccc(-c2csc(N(CCCN(C)C)C(=O)c3ccccc3Cl)n2)cc1	138*	28*	107	.	.	167	70*	102
FCCCOc1ccc(-c2nccc(-c3ccc(Cl)cc3)n2)cc1	91	-15	77*[inhibitor]	1	15	105	7	106
O=C(CCc1ccncc1)NC1CCCc2c1cnn2-c1cc(F)cc(F)c1 (configuration not stated)	93	-4	90	.	.	.	.	.
CCN(CC)CCNC(=O)c1ccc(NC(=O)c2ccc(COc3ccccc3)cc2)cc1	162*	26*	101	.	.	168	31	106
CCN1C(=O)/C(=C\C=C\c2ccccc2[N+](=O)[O-])SC1=S	69	-4	88	0	-1	.	.	.
COCCNC(=O)CN1N=C(c2ccc(C)cc2)CCC1=O	115	9	110	.	.	.	.	.
COc1ccc(C2C(C(=O)N3CCC(C(N)=O)CC3)CC(=O)N2c2ccc(OC)cc2)cc1 (configuration not stated)	92	-7	96	0	-1	.	.	.
Cc1cccc(C(=O)OCCN2CCOCC2)c1	99	3	102	.	.	.	.	.
OC(C[n+]1ccccc1)c1ccccc1 (configuration not stated)	106	2	104	.	.	.	.	.
C[C@@H](NCCc1ccc(O)cc1)[C@@H](O)c1ccc(O)cc1	117	5	115	.	.	.	.	.
Cn1ccnc1SCC(=O)N1CCN(S(=O)(=O)c2ccccc2)CC1	4.0*[inhibitor]	2	4.0*[inhibitor]	0	2	99	7	102
CCCCn1c(-c2ccc(C(C)(C)C)cc2)nc2cc3[nH]c(=O)c(C(C)C)nc3cc21	69*[inhibitor]	-11	93	.	.	83	-6	96
CCCNC(=O)C(=O)NCc1ccccn1	70	-19	70	0	0	.	.	.
Cn1cc(/C=C2\SC(=S)N(NC(=O)c3ccccc3)C2=O)c2ccccc21	73	-4	96	-5	-13	.	.	.
